Screening data deposited in PubChem by several laboratories.
Only some compounds are listed: those with a hit (about 2% of all), similar ones and a draw of the others.
NR2E3 ag-1: activates human NR2E3 receptor. Q9Y5X4. CHO-S Gal4-NCOR/VP16-NR2E3 two-hybrid, luciferase. inhibition of corepressor binding, % at 3.98 µM. hit rate 0.35% among 360,000. AID 602229;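 active = inhibition above the mean of all tested compounds plus 3 SD, cut at about 70% in these data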;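 also: 0% = DMSO with NR2E3 transfected cells and 100% = cells lacking NR2E3 construct; higher means lower luciferase signal from less NR2E3 corepressor binding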
GAA850 FXN act: frataxin GAA850 promoter activation | activation, % at 6 µM | AID 540364 | HEK293 lucGAA850 FXN promoter luciferase reporter, 24 h; percent of 10 µM SAHA response | hit rate 0.56% among 360,000;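 active = activation above the average of all compounds screened plus 3 SD, cutoff fixed separately per campaign, cut at about 7.5% in these data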;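 also: 0% = DMSO wells and 100% = 10 µM SAHA wells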
T cell modulator: modulates CD8 T cell binding to vesicles | 2C CD8+ T cell-vesicle binding, flow cytometry; active compounds read low | response (vesicle binding), % at 7 µM | hit rate 0.068% among 330,000 | AID 2052;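 active = response, share of CD8 T cells binding vesicles, and their 90th percentile fluorescence all below set limits, cut at about 80% in these data, passing the limit was not always enough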;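 also: values below 100% mean blocked vesicle binding to the CD8+ T cells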
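System: murine 2C transgenic CD8+ T lymphocytes; also added: QL9-loaded Drosophila micro-vesicles; times: binding 1.5 h at 37 °C; measured by: flow cytometry, PE anti-B7-1 (FL2) versus Alexa647 anti-CD8 (FL8), PFA-fixed; control set: Peptide-free naked vesicles (low) and QL9 vesicles with 0.7% DMSO vehicle (high)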
Myeloid diff MLP: compounds promoting myeloid differentiation; ER-HoxA9 myeloid progenitors, lysozyme-GFP differentiation, flow cytometry; calls only at 10 µM; hit rate 1% among 360,000; AID 624256;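 active = normalized GFP-positive differentiation at or above the plate's own cutoff, the solvent-only control mean plus 3 SD; inconclusive = no clear call, values can overlap the other calls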;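 also: cells exposed to compound for four days before flow analysis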
NR2E3 ag-2: NR2E3 (human) agonism; AID 2300; hit rate 0.12% among 320,000; inhibition of corepressor binding, % at 4.78 µM; GST-NR2E3/biotin-RetCOR TR-FRET, 1536-well;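 active = percent inhibition above the cutoff of mean plus 3 SD of all tested compounds, set per screening campaign, cut at about 20% in these data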;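 also: 0% = DMSO wells and 100% = biotin wells as full block of FRET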
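Test system: GST-NR2E3 and biotin-RetCOR proteins | Quantity: 1.35 nM GST-tagged NR2E3 final | Medium: Tris pH 7.5 | Also added: 7 nM biotin-RetCOR | Dosing: Compound at 4.8 µM, single dose | Timing: 5 h at 4 °C | Detection: Time-resolved FRET | Read-out basis: Percent inhibition | Benchmarks: Biotin wells as high control, 0.6% DMSO wells as low control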
NR2E3 agonist cf: NR2E3 (human) agonism, confirmation; shares compounds with NR2E3 ag-2; activation (reported as inhibition), % at 3.98 µM; cell-free NR2E3 corepressor release, TR-FRET, 5 h; hit rate 39% among 360; AID 2379; in the data active = activation above about 20%
PPARg-NCOR2 ctr: PPARg-NCOR2 interaction agonism, NR2E3 counter-screen; inhibition, % at 3.98 µM; hit rate 45% among 360; TR-FRET PPARg-NCOR2 coregulator interaction, biochemical; shares compounds with NR2E3 ag-2; in the data active = inhibition above about 20%;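 also: 0% = DMSO vehicle and 100% = wells without protein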
* marks the source's active call; other numbers are inactive results; i = inactive; ? = inconclusive; . = no result shown; + = active, no number.

SMILES | NR2E3 ag-1 | GAA850 FXN act | T cell modulator | Myeloid diff MLP | NR2E3 ag-2 | NR2E3 agonist cf | PPARg-NCOR2 ctr
Cc1nc2ccc(Br)cc2c(-c2ccccc2)c1C(=O)O | 1 | 2 | 160 | i | 47* | 59* | 54*
CC1(C)CC(NCCN2CCN(C3=CC(=C(C#N)C#N)CC(C)(C)C3)CC2)=CC(=C(C#N)C#N)C1 | -18 | -1 | 371 | i | 0 | . | .
COc1ccc(C=NNC(=O)c2ccccc2NS(=O)(=O)c2cccs2)cc1O | -14 | 0 | 335 | i | . | . | .
COc1ccc(CNC(=O)c2cc(C3CC3)nc3c2cnn3C(C)C)cc1 | 10 | 1 | 194 | i | 3 | . | .
Cc1ccc(C2C(C(=O)c3cc4ccccc4o3)=C(O)C(=O)N2CCN2CCOCC2)cc1 (stereo not given) | -4 | 2 | 279 | i | 20* | 25* | 25*
COc1ccc(-c2c(C)sc(NC(=O)c3ccnn3C)c2C#N)cc1 | -8 | 1 | 608 | i | 30* | 9 | 21*
O=C(N/N=C1\SCC(=O)N1CCc1ccccc1)c1cccs1 | 24 | 2 | 176 | i | 2 | . | .
O=C(O)CSc1ncnc2nc[nH]c12 | -16 | -1 | 755 | i | 0 | . | .
N/C(=N\N=C\c1ccc(O)cc1)c1nonc1N | -95 | 2 | 374 | i | -2 | . | .
CN(CC(=O)NCCC1=CCCCC1)S(=O)(=O)c1ccc2c(c1)c(=O)n(C)c(=O)n2C | 4 | 1 | 280 | i | 24* | -5 | -6
COc1ccc(N(CC(=O)NCCSc2ccccn2)S(=O)(=O)c2ccccc2)c(OC)c1 | -14 | -2 | 280 | i | 4 | . | .
Cc1cc(Br)c2nc3c(c(C(=O)O)c2c1)CCCCC3 | 19 | 3 | 394 | i | 48* | 60* | 60*
S=c1nc(COc2ccccc2)[nH]c2ccccc12 | -85 | 1 | 238 | + | 31* | 5 | 13
COc1cccc2cc(C(=O)C3=C(O)C(=O)N(c4cc(C)on4)C3c3cccs3)oc12 (stereo not given) | -10 | 0 | 180 | i | 33* | 36* | 42*
O=C(C1=C(O)C(=O)N(CCCn2ccnc2)C1c1cccc(Br)c1)c1ccco1 (stereo not given) | 3 | 1 | 451 | i | 34* | 0 | 0
Cc1ccc(C2C(C#N)=C(N)SC(N)=C2C#N)o1 | . | . | 407 | . | 32* | 24* | 35*
Cc1ccc(S(=O)(=O)N2CC3(O)CN(C(=O)OC(C)C)N(C(=O)OC(C)C)CC3(OC(=O)NC3CCCC3)C2)cc1 (stereo not given) | -1 | 0 | . | i | . | . | .
CCN(CC(=O)Nc1c(F)cccc1F)C(=O)CCCN1C(=O)c2cccc3cccc(c23)C1=O | 17 | 0 | . | i | . | . | .
CCCCCCCCN1C(=O)[C@H](CC(=O)NCCCN2CCCC2=O)C[C@@]2(C(=O)OC)CC(C)(C)CC=C12 | . | . | . | i | . | . | .
COc1ccc(C(=O)NNC(=O)C(Cc2ccc(O)cc2)NC(=O)c2ccccc2NC(=O)c2ccc(OC)cc2)cc1 (stereo not given) | 13 | -2 | 535 | i | 40* | 22* | -5
c1coc(-c2nc(-c3ccco3)c(-c3ccco3)nc2-c2ccco2)c1 | -2 | 0 | 690 | . | 42* | -3 | -5
O=S(=O)(Nc1cc2nc3ccccc3nc2n1Cc1ccccc1)c1ccc(Cl)cc1 | -31 | -2 | i | + | 33* | 5 | 1
C=CCSc1nc(-c2ccccc2)c(C#N)c(=O)[nH]1 | -6 | 0 | 303 | i | 22* | 16 | 41*
CC(C)NC(=O)C1(C)CN(S(C)(=O)=O)CC(=O)N1CCc1ccc(O)cc1 (stereo not given) | . | . | . | i | . | . | .
O=C(C1=C(O)C(=O)N(CCN2CCOCC2)C1c1cccc(F)c1)c1cc2ccccc2o1 (stereo not given) | -13 | 0 | 209 | i | 33* | 20* | 25*
SMILES | NR2E3 ag-1 | GAA850 FXN act | T cell modulator | Myeloid diff MLP | NR2E3 ag-2 | NR2E3 agonist cf | PPARg-NCOR2 ctr
N#CC1=C(N)SC(N)=C(C#N)C1c1c(Cl)cccc1Cl | -7 | 0 | 231 | i | 40* | 3 | 26*
C/C=C/c1cnc2c(c1)C(=O)N([C@H](C)CO)C[C@H](C)[C@@H](CN(C)C(=O)CN1CCOCC1)O2 | 3 | 2 | . | i | . | . | .
CC(=O)NC(CSc1cc(C)nc2ccc(Br)cc12)C(=O)O (stereo not given) | -22 | 1 | 457 | i | 25* | 11 | 67*
O=C(C1=C(O)C(=O)N(CCCn2ccnc2)C1c1ccccc1)c1ccco1 (stereo not given) | -8 | 0 | 0 | i | 32* | 6 | -1
CN(C)CCCN1C(=O)C(O)=C(C(=O)c2cc3ccccc3o2)C1c1ccccc1 (stereo not given) | -18 | 0 | 154 | i | 30* | 27* | 28*
Nc1nc(N)nc(-c2cccc([N+](=O)[O-])c2)n1 | -8 | . | . | i | . | . | .
CCOc1ccccc1N(CC(=O)NCCc1ccccc1)C(=O)CCC(=O)Nc1ccccn1 | -21 | -1 | 257 | i | 7 | . | .
Cc1cccc(Cl)c1OCCCN1CCOCC1 | -18 | 1 | 121 | i | 4 | . | .
O=C(C1=C(O)C(=O)N(CCN2CCOCC2)C1c1cccs1)c1cc2ccccc2o1 (stereo not given) | -33 | 1 | 149 | i | 30* | 31* | 34*
Cc1cc(Br)cn2c(Cc3cccc(F)c3)c(-c3ccc(C#N)cc3)nc12 | -3 | . | . | i | . | . | .
C[C@H](NC(=O)C1CCN(C(=O)[C@@H]2CCCN2C(=O)OC(C)(C)C)CC1)C(=O)NCc1ccc(F)cc1 | -9 | 0 | . | i | . | . | .
CSc1cccc(NC(=O)c2ccccn2)c1 | . | . | 97 | . | 2 | . | .
CCc1nccn1CCC(=O)NC1CCCc2c1cnn2-c1ccc(F)cc1F (stereo not given) | -14 | 1 | 390 | i | 2 | . | .
CC1Cc2cc(/C(O)=C3/C(=O)C(=O)N(Cc4ccco4)C3c3cccs3)ccc2O1 (stereo not given) | -9 | -6 | 540 | ? | 22* | 5 | 7
